Article PMC2647857 (Journal of the American Chemical Society, 2009)
Where “and” joins values, the source holds several entries; their conditions need not be identical. Identical values can stand only once. Like-named read-outs stand apart in the source and are kept apart here.

What was measured:
NP1-E55Q = NP1-E55Q (Rhodnius prolixus, UniProt Q26239, E78Q); assay: biochemical; assay type: binding
[1] = Spectroelectrochemical midpoint potential, ligand-free; assay type: physicochemical, Rhodnius prolixus; conditions: for ΔEm = Em(mutant)−Em(standard) / Em: ligand-free
[2] = Spectroelectrochemical midpoint potential of the NO complex; assay type: physicochemical, Rhodnius prolixus; conditions: for ΔpHΔ(Em,NO) = ΔEm,NO(pH7.5) − ΔEm,NO(pH5.5) / ΔEm,NO = Em(mutant)−Em(standard) / Em,NO: NO bound
Summary of the method: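 Spectroelectrochemistry of ~0.05 mM E. coli-expressed protein in 0.1 M sodium phosphate or acetate at pH 5.5, 6.5 and 7.5, 27 ± 1 °C. SNAP supplied NO at a level fully complexing both oxidation states. Ag/AgCl reference ([…] mV vs SHE). Absorbance versus applied potential fit to Nernst equation; pH dependence and mutant−standard differences derived.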

[3] = Imidazole binding constant to Fe; set-up: species or system Rhodnius prolixus
[4] = Histamine binding constant to Fe; set-up: species or system Rhodnius prolixus; conditions: pH 7.5
[5] = ligand-free, cited from earlier work
[6] = NO bound, cited from earlier work
[7] = NO binding constant to Fe; set-up: species or system Rhodnius prolixus; conditions: pH 7.5
[8] = read-out: Kd for NO dissociation, Fe(III), cited from earlier work

Sequence of NP1-E55Q (Q26239 24-207 E78Q): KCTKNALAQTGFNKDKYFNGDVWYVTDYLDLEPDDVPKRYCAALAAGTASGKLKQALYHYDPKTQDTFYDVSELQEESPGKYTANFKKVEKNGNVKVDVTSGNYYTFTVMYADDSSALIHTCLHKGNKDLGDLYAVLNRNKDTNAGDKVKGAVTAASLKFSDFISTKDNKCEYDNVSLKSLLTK

Compound	ΔEm = Em(mutant)−Em(standard) ([1]; pH 5.5) [mV]	Em ([1]; pH 5.5, 27 °C) [mV vs. SHE]	ΔEm = Em(mutant)−Em(standard) ([1]; pH 6.5) [mV]	Em ([1]; pH 6.5, 27 °C) [mV vs. SHE]	ΔEm = Em(mutant)−Em(standard) ([1]; pH 7.5) [mV]	Em ([1]; pH 7.5, 27 °C) [mV vs. SHE]	ΔpHΔ(Em,NO) = ΔEm,NO(pH7.5) − ΔEm,NO(pH5.5) [2] [mV]	ΔEm,NO = Em(mutant)−Em(standard) ([2]; pH 5.5)	Em,NO ([2]; pH 5.5, 27 °C) [mV vs. SHE]	ΔEm,NO = Em(mutant)−Em(standard) ([2]; pH 6.5) [mV]	Em,NO ([2]; pH 6.5, 27 °C) [mV vs. SHE]	ΔEm,NO = Em(mutant)−Em(standard) ([2]; pH 7.5)	Em,NO ([2]; pH 7.5, 27 °C) [mV vs. SHE]	other results
c1c[nH]cn1 [imidazole, imidazole (ImH)]	–	–	–	–	–	–	–	–	–	–	–	–	–	Kd (NP1-E55Q): 200 nM
NP2-D1A,D29A: site-directed mutant of NP2-D1A, D29 replaced by Ala	−17±3	−334±3	19±6	−308±3	12±3	−313±1	50±3	−28±2 mV	20±1	26±2	36±1	22±2 mV	2±1	binding constant of imidazole larger than that of histamine ([3]; pH 7.5): 1.3 log units
NP2-D1A,D31A: site-directed mutant of NP2-D1A, D31 replaced by Ala	−55±6	−373±6	−45±9	−372±8	−41±4	−366±3	22±3	−10±2 mV	38±2	−3±2	7±2	12±3 mV	−8±2	–
NP2-D1A,D36A: site-directed mutant of NP2-D1A, D36 replaced by Ala	25±4	−293±3	11±7	−315±4	18±5	−307±4	39±5	−12±4 mV	36±4	20±2	30±2	28±3 mV	8±2	–
NP2-D1A,D89A: site-directed mutant of NP2-D1A, D89 replaced by Ala	34±3	−284±3	23±7	−304±4	5±4	−320±3	33±3	3 mV and 3±2 mV	–	9±2	19±1	37 mV and 37±2 mV	17±2	–
NP2-D1A,D99A: site-directed mutant of NP2-D1A, D99 replaced by Ala	14±4	−304±4	13±6	−314±1	−12±5	−337±4	21±2	−10±2 mV	38±1	−1±3	9±2	11±2 mV	−9±1	–
NP2-D1A,D128A: site-directed mutant of NP2-D1A, D128 replaced by Ala	7±4	−311±4	–	–	−57±4	−382±3	38±4	−16±4 mV	32±3	−8±2	2±1	22±2 mV	2±1	–
NP2-D1A,E53Q: site-directed mutant of NP2-D1A, buried E53 replaced by Gln	–	–	–	–	10±4	−316±3	64±4	40±3 mV	88±3	95±2	105±1	104 mV and 104±3 mV	84±2	–
NP2-D1A,E100A: site-directed mutant of NP2-D1A, E100 replaced by Ala	6±6	−312±6	17±7	−310±3	−32±6	−357±5	24±3	−5±2 mV	43±2	−5±2	5±1	19±2 mV	0±1	larger histamine binding constant than standard [4]: 0.7 log units
NP2-D1A,E124A: site-directed mutant of NP2-D1A, E124 replaced by Ala	125±4	−193±4	–	–	7±4	−318±2	−2±6	4±5 mV	52±5	–	–	2±3 mV	−18±3	increase in imidazole binding constant ([3]; at both pH values (5.5 and 7.5)): 0.7 log units
NP2-D1A,K127A: site-directed mutant of NP2-D1A, K127 replaced by Ala	−9±5	−327±5	−2±6	−329±3	−54±4	−379±2	27±5	−27±3 mV	21±2	−4±2	6±2	–	−20±4	midpoint potential more negative with respect to NP2-D1A ([1]; pH 7.5, absence of NO): 54 mV
NP2-D1A: D1A mutant of NP2 with M0 cleaved during expression, used as standard	–	–	–	–	–	–	–	–	–	–	–	–	–	decrease of NO-bound Em between pH 5.5 and 7.5 ([2]; NO complex): 68 mV; pH dependence of Em, negative shift ([2]; NO complex, pH 5.5–7.5 range): 34 mV/pH unit; Em ([5]; pH 5.5, 27 °C ref 20): −318±1 mV vs. SHE; Em ([5]; pH 6.5, 27 °C ref 20): −327±6 mV vs. SHE; Em ([5]; pH 7.5, 27 °C ref 20): −325±3 mV vs. SHE; Em,NO ([6]; pH 5.5, 27 °C ref 20): 48±1 mV vs. SHE; Em,NO ([6]; pH 6.5, 27 °C ref 20): 10±1 mV vs. SHE; Em,NO ([6]; pH 7.5, 27 °C ref 20): −20±1 mV vs. SHE
NP2–M0D1: recombinant wild-type nitrophorin 2 expressed with the N-terminal methionine present	–	–	–	–	–	–	–	–	–	–	–	–	–	NO formation constant Kf, Fe(III) form [7]: 2e+08 M⁻¹; Kd ([7]; read-out: NO dissociation constant Kd, Fe(III) form): 5 nM; Kd ([8]; pH 5.5 ref 19): 1 nM; Kd ([8]; pH 7.5 ref 19): 20 nM
